Screening results deposited in PubChem BioAssay by several laboratories.
Only some compounds are listed: those with a hit (about 3.3% of all), similar ones and a draw of the others.
Arrestin-AP2 inh: blocks beta-arrestin peptide binding to AP2 adaptin. 0.31% of 340,000 active. AID 504490. FITC-arrestin peptide / GST-AP2 beads, flow cytometry; AP2 beta2 appendage carries R879A mutation. inhibition, % at 10 µM;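 active means inhibition above a set limit, near 3 SD of compounds lacking own fluorescence, cut at about 54% in these data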;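 further: plate controls were DMSO wells for no effect and 5 µM unlabelled arrestin peptide for full effect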
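System: GST-AP2 R879A bound to glutathione beads, E. coli-expressed. Also added: 50 nM FITC-arrestin peptide. Schedule: compound with beads 12 min RT, then probe 1 h RT. Signal: bead flow cytometry, FITC channel. Read-out basis: percent response.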
NRP1-CendR mod: modulators of CendR peptide binding to human neuropilin-1 | O14786 | FAM-RPARPAR peptide binding to NRP-1, fluorescence polarization | inhibition, % at 25 µM | 0.85% of 360,000 active | AID 602438;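 active means inhibition or corrected inhibition above about 18%, plus a signal ratio from 0.5 to 1.5, limit read from the data, passing the limit was not always enough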
Target sequence (O14786 whole entry, looked up): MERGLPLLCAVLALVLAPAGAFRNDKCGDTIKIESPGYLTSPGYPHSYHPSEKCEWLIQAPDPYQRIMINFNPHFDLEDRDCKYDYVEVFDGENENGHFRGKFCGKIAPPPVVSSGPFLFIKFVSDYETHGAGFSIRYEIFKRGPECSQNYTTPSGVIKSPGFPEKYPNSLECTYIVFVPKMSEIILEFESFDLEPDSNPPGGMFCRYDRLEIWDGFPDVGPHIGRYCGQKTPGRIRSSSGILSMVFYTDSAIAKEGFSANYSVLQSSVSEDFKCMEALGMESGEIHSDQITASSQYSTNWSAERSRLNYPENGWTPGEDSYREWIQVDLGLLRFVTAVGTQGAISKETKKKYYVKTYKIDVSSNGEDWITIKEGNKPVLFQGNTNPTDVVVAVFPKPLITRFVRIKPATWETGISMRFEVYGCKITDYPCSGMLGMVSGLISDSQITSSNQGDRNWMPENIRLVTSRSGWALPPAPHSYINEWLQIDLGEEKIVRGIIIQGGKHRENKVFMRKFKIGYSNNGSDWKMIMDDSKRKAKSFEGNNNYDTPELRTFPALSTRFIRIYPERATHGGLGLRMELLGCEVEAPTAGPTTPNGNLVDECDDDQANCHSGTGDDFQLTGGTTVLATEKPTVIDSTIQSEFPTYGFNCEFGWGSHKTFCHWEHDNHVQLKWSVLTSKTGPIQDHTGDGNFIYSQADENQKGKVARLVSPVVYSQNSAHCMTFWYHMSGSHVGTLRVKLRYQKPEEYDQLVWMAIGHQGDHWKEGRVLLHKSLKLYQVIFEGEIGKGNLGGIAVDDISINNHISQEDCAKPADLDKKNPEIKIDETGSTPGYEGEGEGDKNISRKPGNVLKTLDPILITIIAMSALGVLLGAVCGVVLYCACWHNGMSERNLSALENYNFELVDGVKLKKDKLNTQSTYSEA
M18AAP inhibitor: blocks P. falciparum M18 aspartyl aminopeptidase; recombinant PfM18AAP, H-Glu-NHMec fluorogenic cleavage; inhibition, % at 7.35 µM; 1.2% of 290,000 active; AID 1822;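 active means inhibition above the campaign mean inhibition over all tested compounds plus 3 SD, cut at about 28% in these data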;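 further: 0% = plate median of test compound wells and 100% = 2 mM ZnCl2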
sPLA2-III inh: Inhibits HGIII-sPLA2 liposome hydrolysis, primary screen; Q9NZ20; QFRET BODIPY PC-A2 liposome hydrolysis, fluorescence; 0.56% of 370,000 active; inhibition, % at 12.2 µM;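 active means inhibition above mean plus 3 SD of compounds lying within the high and low control bounds, cut at about 19% in these data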;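 further: 0% = median of test compound wells and 100% = no enzyme DMSO wells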
Hep lipid drop: hepatic lipid droplet formation modulation; AML12 mouse hepatocytes, oleate lipid droplets, BODIPY imaging; inhibition, % at 6.5 µM; 0.4% of 240,000 active; AID 1656;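 active means lipid droplet intensity inhibited by at least 50%, with more than 500 cells counted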
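Assay system: AML12 mouse liver cells | Compound: 6.5 µM single-point dosing | Schedule: Overnight exposure | Technique: Fluorescence imaging, 20x objective, two fields per well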
m5-HT2A agonist: agonists of mouse serotonin 5-HT2A receptor (HTR2A); CHO-K1 mHTR2A beta-arrestin complementation, luminescence; percent of 30 µM serotonin response; activation, % at 7.6 µM; 0.66% of 360,000 active; AID 624169;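 active means activation above a run cutoff, the mean activation of all tested compounds plus 3 SD, cut at about 14% in these data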;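 further: 0% = plate median of compound wells and 100% = 30 µM serotonin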
hGIII sPLA2 conf: human GIII-sPLA2 inhibition, confirmation; AID 743280; recombinant hGIII-sPLA2, BODIPY PC-A2 QFRET fluorescence; shares compounds with sPLA2-III inh; 34% of 2,000 active; inhibition, % at 12.2 µM;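 active means mean inhibition across triplicates above the hit cutoff set in the earlier primary screen, cut at about 19% in these data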;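 further: 0% = enzyme with DMSO and 100% = DMSO wells lacking enzyme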
535nm interf: counter-screen for HGIII-sPLA2 inhibitors: 535nm fluorescence interference | shares compounds with sPLA2-III inh | BODIPY FL product fluorescence interference, QFRET | inhibition, % at 12.2 µM | 8.5% of 2,000 active | AID 743282;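 active means average inhibition above the solvent-only control mean plus 3 SD, cut at about 6% in these data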;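 further: 0% = DMSO with substrate plus product and 100% = DMSO with substrate alone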
535nm interf DR: 535nm optical interference dose response, HGIII-sPLA2 counter-screen | BODIPY FL product fluorescence interference, cell-free | IC50, µM | shares compounds with sPLA2-III inh | 240 tested, under 10 active;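 active means IC50 at or below 10 µM; inactive means IC50 above 10 µM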
An asterisk follows results filed as active; . = not tested or not shown.

SMILES | Arrestin-AP2 inh | NRP1-CendR mod | M18AAP inhibitor | sPLA2-III inh | Hep lipid drop | m5-HT2A agonist | hGIII sPLA2 conf | 535nm interf | others
COC[C@@H](O)[C@H]1OCc2cc(OC)ccc2[C@@H]1/C=C/c1ccccc1 | . | . | . | 9 | . | . | . | .
O=C(O)c1cc(O)ccc1N=Nc1ccccc1 | 4 | -2 | 3 | 20* | 11 | -1 | -2 | -4
Cc1cc(C)c2nc(SCC(=O)NCCC3=CCCCC3)cc(C)c2c1 | 20 | -10 | 5 | 21* | -38 | 2 | -4 | -7
O=C(Nc1nnc([C@@H]2C[C@H](O)[C@@H](CO)O2)s1)c1ccccc1Cl | . | -10 | . | 20* | . | 2 | 0 | -2
O=c1nc(NCc2ccccc2Cl)cn[nH]1 | 10 | 11 | -4 | 25* | 11 | -1 | -1 | -6
COCc1nc2sc(C)c(C)c2c(=O)[nH]1 | 8 | -2 | -4 | -1 | -4 | 2 | . | .
CC(C)(C)c1ccccc1NC(=O)Nc1nc(C(N)c2ccccc2Cl)cs1 (configuration not stated) | . | -14 | . | 20* | . | 1 | 10 | -3
CCOC(=O)C1=C(C(=O)OCC)C2N(Cc3ccc(C(F)(F)F)cc3)c3ccccc3[C@@]23C[C@@H](C(=O)OC)N(S(=O)(=O)c2ccc(OC)cc2)C3=N1 (some centres not stated) | . | . | . | 3 | . | . | . | .
Cn1c(SCc2ccccc2)nnc1-c1ccncc1 | -11 | -20 | 6 | -1 | . | -1 | . | .
COc1cccc(C(=O)Oc2cc3c4c(c2)C(C)=CC(C)(C)N4C(=O)C3=O)c1 | 3 | -1 | -9 | 32* | . | 2 | 53* | 3 | 535nm interf DR=>122
O=C(O)CCn1c2ccccc2c2nc3ccccc3nc21 | 41 | 0 | 6 | 12 | -6 | 2 | . | .
Cc1ccc(NS(=O)(=O)c2ccc3c(c2)NC(=O)CCS3)c(C)c1 | 0 | -6 | 3 | -18 | 8 | -7 | . | .
OC[C@@H]1CN(CCN2CCOCC2)C[C@H](n2cnc3c(NC4CC4)ncnc32)O1 | . | -2 | . | 15 | . | 4 | . | .
O=[N+]([O-])c1ccc(O)c(N=Cc2sc3ccccc3c2O)c1 | 17 | -141 | 18 | 26* | -6 | -2 | 36* | 4 | 535nm interf DR=>122
COc1cc(C(=O)NNC(=S)NC(=O)c2ccc3c(c2)OCO3)cc(OC)c1OC | 11 | -9 | -6 | 24* | -8 | 1 | 37* | -16 | 535nm interf DR=>122
Cc1ccc(NC(=O)COc2cccc(-n3cnnn3)c2)cc1[N+](=O)[O-] | -8 | -9 | 7 | -9 | -22 | -11 | . | .
COc1ccc(NC(=O)Nc2nnc(-c3cccs3)s2)cc1 | 34 | 4 | -4 | 0 | 1 | 9 | . | .
COc1cc([N+](=O)[O-])c(C)cc1NC(=O)c1ccc(OC)c(OC)c1 | . | 5 | . | -2 | . | -5 | . | .
CCCN1C[C@@H](C)[C@@H](OC)CN(C)C(=O)c2ccc(NC(=O)c3cccc(F)c3)cc2OC[C@H]1C | . | 16 | . | 20* | . | -3 | 4 | -11
CC1(C(=O)NS(=O)(=O)c2ccccc2C(F)(F)F)CCN1C(=O)C1CCCCC1 (configuration not stated) | . | -12 | . | 8 | . | 1 | . | .
O=C(NN=Cc1c(O)ccc2ccccc12)c1ccc2c(c1)OCO2 | 5 | 5 | . | 37* | . | 10 | 8 | -6
CCOC(=O)c1[nH]c(=S)n(-c2ccccc2)c1C(=O)OCC | . | -2 | . | 25* | . | 1 | 18 | 0
CC(=O)Nc1c(C)ccc(CNC(=O)COc2cc(C)ccc2C)c1C | -3 | -3 | -2 | 21* | -7 | 0 | -4 | -12
Cc1ccc(NC(=S)NNC(=O)c2ccccc2OC(F)F)cc1 | 28 | 0 | 4 | 26* | . | 1 | 21* | 5
Cc1ccc(C2CCN(C(=S)NC(C)C)C2)cc1 (configuration not stated) | -15 | -9 | -1 | 23* | 6 | -3 | 18 | -7
